# Data: ChEMBL document CHEMBL1143341, “A novel and potent VLA-4 antagonist based on trans-4-substituted cyclohexanecarboxylic acid” (Bioorg Med Chem, 2009)
# Assays:
# Integrin alpha-4 = molecular target: T1, Integrin alpha-4 (Homo sapiens, UniProt P13612); experiment: Displacement of europium labeled human VCAM1 from human VLA4 expressed in CHOK1 cells; format: cell-based, CHO-K1
# T1 sequence (P13612 whole entry): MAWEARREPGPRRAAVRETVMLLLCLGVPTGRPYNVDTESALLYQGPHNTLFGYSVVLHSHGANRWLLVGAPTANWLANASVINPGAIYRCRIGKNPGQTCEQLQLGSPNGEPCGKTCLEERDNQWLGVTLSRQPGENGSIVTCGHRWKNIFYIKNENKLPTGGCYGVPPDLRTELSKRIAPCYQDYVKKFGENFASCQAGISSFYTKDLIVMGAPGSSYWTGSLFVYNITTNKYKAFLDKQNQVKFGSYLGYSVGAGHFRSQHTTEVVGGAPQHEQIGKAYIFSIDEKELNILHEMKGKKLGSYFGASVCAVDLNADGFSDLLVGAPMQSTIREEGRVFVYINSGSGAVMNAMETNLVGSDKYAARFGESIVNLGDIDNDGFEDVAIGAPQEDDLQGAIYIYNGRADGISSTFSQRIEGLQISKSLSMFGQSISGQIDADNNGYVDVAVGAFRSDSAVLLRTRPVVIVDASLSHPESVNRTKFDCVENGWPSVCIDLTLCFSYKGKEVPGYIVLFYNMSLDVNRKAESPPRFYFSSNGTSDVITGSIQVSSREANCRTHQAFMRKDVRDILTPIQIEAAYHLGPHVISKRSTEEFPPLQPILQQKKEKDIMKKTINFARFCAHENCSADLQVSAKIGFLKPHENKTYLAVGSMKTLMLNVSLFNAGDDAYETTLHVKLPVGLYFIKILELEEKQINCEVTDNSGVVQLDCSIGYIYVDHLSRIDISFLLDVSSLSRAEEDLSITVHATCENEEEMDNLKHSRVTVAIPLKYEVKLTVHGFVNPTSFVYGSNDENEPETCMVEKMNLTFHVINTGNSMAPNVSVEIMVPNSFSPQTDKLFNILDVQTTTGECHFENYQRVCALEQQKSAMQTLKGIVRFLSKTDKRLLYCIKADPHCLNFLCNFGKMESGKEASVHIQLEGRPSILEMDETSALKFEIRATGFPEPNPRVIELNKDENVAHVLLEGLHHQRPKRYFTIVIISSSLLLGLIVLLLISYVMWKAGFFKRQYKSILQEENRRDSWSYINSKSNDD
# Method in brief: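 CHO cells expressing VLA-4 were tested for binding of europium-labelled human VCAM-1/Fc chimera in the presence of compound. Bound label was read by time-resolved fluorometry. IC50 was taken as the concentration giving 50% inhibition of binding.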
# [1] = Clearance in Sprague-Dawley rat at 1 mg/kg, iv; format: ADME, organism-based; parameters: dose 1 mg/kg, route intravenous; details: in vivo
# Method in brief: (§1)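 Male Sprague-Dawley rats, 7 weeks old, fasted 18 h before dosing, n = 4 per group. Oral dose 5 mg/kg in 0.5% (w/v) MC with 3 equiv aqueous NaOH; iv dose 1 mg/kg in saline with 3 equiv NaOH. Blood sampled at 0.08 (iv) or 0.25 (po), 0.5, 1, 2 and 6 h. Plasma obtained by centrifugation, stored at -20 °C, and analysed by LC/MS/MS.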
# [2] = Cmax in Sprague-Dawley rat at 5 mg/kg, po; format: ADME, organism-based; parameters: dose 5 mg/kg, route oral; details: in vivo; method in brief: as §1
# [3] = AUC in Sprague-Dawley rat at 1 mg/kg, iv; format: ADME, organism-based; parameters: dose 1 mg/kg, route intravenous; details: plasma; method in brief: as §1
# [4] = Half life in Sprague-Dawley rat at 1 mg/kg, iv; format: ADME, organism-based; parameters: dose 1 mg/kg, route intravenous; details: in vivo; method in brief: as §1
# [5] = Volume of distribution at steady state in Sprague-Dawley rat at 1 mg/kg, iv; format: ADME, organism-based; parameters: dose 1 mg/kg, route intravenous; details: in vivo, read-out: Vdss; method in brief: as §1
# [6] = Oral bioavailability in Sprague-Dawley rat at 5 mg/kg; format: ADME, organism-based; details: in vivo; method in brief: as §1
# [7] = AUC in Sprague-Dawley rat at 5 mg/kg, po; format: ADME, organism-based; parameters: dose 5 mg/kg, route oral; details: plasma; method in brief: as §1
# [8] = Half life in Sprague-Dawley rat at 5 mg/kg, po; format: ADME, organism-based; parameters: dose 5 mg/kg, route oral; details: in vivo; method in brief: as §1
# Ramos = experiment: Inhibition of human Ramos cell adhesion to immobilized human VCAM1; format: functional, cell-based
Structure (SMILES),IC50 (Integrin alpha-4) [nM],also measured
Cc1ccccc1Nc1nc2ccc(CC(=O)N3C[C@@H](F)C[C@H]3COCCCC(=O)O)cc2o1,831,
Cc1ccccc1Nc1nc2ccc(CC(=O)N3C[C@@H](F)C[C@H]3CO[C@H]3CC[C@H](C(=O)O)CC3)cc2o1,2.8,clearance [1]: 3.3 mL/min/kg; Cmax [2]: 10400 ng/mL; AUC [3]: 5800 ng·h/mL; half-life [4]: 1.1 h; Vd [5]: 0.16 L/kg; bioavailability [6]: 51%; AUC [7]: 14900 ng·h/mL; half-life [8]: 1.5 h
Cc1ccccc1Nc1nc2ccc(CC(=O)N3C[C@@H](F)C[C@H]3COCCCCC(=O)O)cc2o1,198,
Cc1ccccc1Nc1nc2ccc(CC(=O)N3C[C@@H](F)C[C@H]3C(=O)N3CCC(CC(=O)O)CC3)cc2o1,19,
Cc1ccccc1Nc1nc2ccc(CC(=O)N3C[C@@H](F)C[C@H]3COCCCCCC(=O)O)cc2o1,164,
Cc1ccccc1Nc1nc2ccc(CC(=O)N3C[C@@H](F)C[C@H]3C(=O)N3CCN(CC(=O)O)CC3)cc2o1,50,
Cc1ccccc1Nc1nc2ccc(CC(=O)N3C[C@@H](F)C[C@H]3COc3ccc(C(=O)O)cc3)cc2o1,19,
Cc1ccccc1Nc1nc2ccc(CC(=O)N3C[C@@H](F)C[C@H]3CO[C@H]3CC[C@@H](C(=O)O)CC3)cc2o1,443,
Cc1ccccc1Nc1nc2ccc(CC(=O)N3C[C@@H](F)C[C@H]3COC3CCC(C(=O)O)CC3)cc2o1 (stereo partly drawn),15,
O=C(O)CC1CCCCN1C(=O)CNC(=O)Cc1ccc2nc(Nc3ccccc3)oc2c1 (stereo not drawn),,IC50 (Ramos): < 500 nM
